Measurements taken from ChEMBL document CHEMBL1153363, “Structure-activity relationships for a series of quinoline-based compounds active against replicating and nonreplicating Mycobacterium tuberculosis” (J Med Chem, 2009).
pIC50: −log10 of the molar value. Values after ≈ are worked out from the molar mass of the structure shown.

How the values were obtained:
Vero = experiment: Cytotoxicity against african green monkey Vero cells after 72 hrs by Cell titer assay; assay type: cell-based, Chlorocebus sabaeus
In short: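 Vero CCL-81 cells, log phase. Samples from 12.8 mM DMSO stocks in geometric 3-fold dilutions in MEM with 10% FBS, 25 mM HEPES, 0.2% NaHCO₃ and 2 mM glutamine; DMSO ≤1% v/v final. Run in duplicate, 72 h at 37 °C, 5% CO₂. Viability by CellTiter 96 aqueous assay, absorbance 490 nm; IC50 from curve fitting.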

[1] = test system: Mycobacterium tuberculosis; experiment: Antitubercular activity against non replicating persistent form of Mycobacterium tuberculosis H37Rv ATCC 27294 after 10 days by LORA; assay type: functional; settings: 240 h
In short: (§1)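 Recombinant H37Rv (pFCA-luxAB, V. harveyi luciferase, acetamidase promoter), low-oxygen adapted in fermentor, washed in PBS, stored at -80 °C. About 10⁵ cfu/mL of thawed cells exposed to two-fold serial dilutions in 7H12, 10 days anaerobic at 37 °C. Luminescence read after 28 h aerobic recovery (5% CO₂). MIC = lowest concentration preventing recovery (90% reduction versus untreated), read graphically.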

[2] = test system: Mycobacterium tuberculosis; experiment: Ratio of MIC for non replicating persistent form of Mycobacterium tuberculosis H37Rv ATCC 27294 by LORA to MIC for replicating form of Mycobacterium tuberculosis H37Rv ATCC 27294 by microplate alamar blue assay; assay type: functional
[3] = test system: Mycobacterium tuberculosis; experiment: Antitubercular activity against replicating form of Mycobacterium tuberculosis H37Rv ATCC 27294 after 7 days by microplate alamar blue assay; assay type: functional; settings: 168 h
In short: (§2)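 12.8 mM DMSO stocks; two-fold dilutions in Middlebrook 7H12 broth, final 128 to 0.5 µM. Inoculum 2 × 10⁵ cfu/mL, 37 °C. On day 7, Tween 80 plus Alamar Blue added; fluorescence read (ex 530/em 590 nm) after 16-24 h more. MIC = lowest concentration giving ≥90% fluorescence drop versus bacteria-only controls; mean of two runs. RMP and INH positive controls.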

[4] = test system: Mycobacterium tuberculosis; experiment: Antitubercular activity against replicating form of Mycobacterium tuberculosis; assay type: functional; in short: as §2
[5] = test system: Mycobacterium tuberculosis; experiment: Antitubercular activity against non replicating persistent form of Mycobacterium tuberculosis; assay type: functional; in short: as §1
[6] = test system: Mycobacterium tuberculosis; experiment: Antitubercular activity against Mycobacterium tuberculosis; assay type: functional; in short: as §2
[7] = Chlorocebus sabaeus, Vero, 72 h

Row | Structure (SMILES) | pIC50 (Vero; [7]) | MIC [1] [µM] | MIC [3] [µM] | also measured
1 | CCOC(=O)c1cc(COc2ccnc3cc(Cl)ccc23)on1 | < 3.89 | 99.7 (≈ 33.2 µg/mL) | 3.8 (≈ 1.26 µg/mL) | Ratio [2]: 25
2 | CCOC(=O)c1cc(COc2cc(C(F)(F)F)nc3c(C)cccc23)on1 | < 3.89 | 10.4 (≈ 3.96 µg/mL) | 1.8 (≈ 0.685 µg/mL) | –
3 | CCOC(=O)c1cc(-c2cccc(Oc3cc(C(F)(F)F)nc4ccccc34)c2)on1 | < 3.89 | 3.7 (≈ 1.58 µg/mL) | 0.95 (≈ 0.407 µg/mL) | –
4 | CCOC(=O)c1coc(COc2cc(C(F)(F)F)nc3c(C(F)(F)F)cccc23)n1 | – | – | > 128 | –
5 | CO[C@H]1/C=C/O[C@@]2(C)Oc3c(C)c(O)c4c(O)c(c(/C=N/N5CCN(C)CC5)c(O)c4c3C2=O)NC(=O)/C(C)=C\C=C\[C@H](C)[C@H](O)[C@@H](C)[C@@H](O)[C@@H](C)[C@H](OC(C)=O)[C@@H]1C [RIFAMPIN] | 3.90 | 1.9 (≈ 1.56 µg/mL) | 0.1 (≈ 0.0823 µg/mL) | pIC50 (Vero; vero): 3.90
6 | CCOC(=O)c1cc(COc2cc(C(F)(F)F)nc3c(C(F)(F)F)cccc23)on1 | < 3.89 | 12.2 (≈ 5.3 µg/mL) | 0.9 (≈ 0.391 µg/mL) | MIC [4]: 0.9 µM (≈ 0.391 µg/mL); MIC [5]: 12.2 µM (≈ 5.3 µg/mL)
7 | CCOC(=O)c1cc(COc2cc(C(F)(F)F)nc3c(C(F)(F)F)cc(OC)cc23)on1 | < 3.89 | – | 66.1 (≈ 30.7 µg/mL) | –
8 | CCOC(=O)c1cc(Cn2ccc(=O)c3ccc(C(F)(F)F)cc32)on1 | – | – | > 128 | –
9 | CCOC(=O)c1cc(COc2cc(C(F)(F)F)nc3c(Cl)cccc23)on1 | – | 49.3 (≈ 19.8 µg/mL) | 62.9 (≈ 25.2 µg/mL) | –
10 | CCC(=O)c1cc(COc2cc(C(F)(F)F)nc3c(C(F)(F)F)cccc23)on1 | 4.19 | – | 27.4 (≈ 11.5 µg/mL) | –
11 | CCOC(=O)c1cc(COc2cc(C(=O)OCC)nc3ccccc23)on1 | < 3.89 | 15.7 (≈ 5.81 µg/mL) | 7.9 (≈ 2.93 µg/mL) | –
12 | CCOC(=O)c1cc(CCOc2cc(C(F)(F)F)nc3c(C(F)(F)F)cccc23)on1 | < 3.89 | 9.9 (≈ 4.44 µg/mL) | 3.4 (≈ 1.52 µg/mL) | –
13 | CCOC(=O)c1cc(COc2cc(C(F)(F)F)nc3c(F)cc(F)cc23)on1 | – | – | 14.6 (≈ 5.87 µg/mL) | –
14 | CCOC(=O)c1cc(COc2cc(C(F)(F)F)nc3c(OC(F)(F)F)cccc23)on1 | < 3.89 | 7 (≈ 3.15 µg/mL) | 2.6 (≈ 1.17 µg/mL) | –
15 | O=[N+]([O-])c1ccc(COc2cc(C(F)(F)F)nc3c(C(F)(F)F)cccc23)o1 | 4.81 | – | 6.3 (≈ 2.56 µg/mL) | –
16 | CCOC(=O)c1cc(COc2ccnc3ccccc23)on1 | < 3.89 | 13.2 (≈ 3.94 µg/mL) | 25.1 (≈ 7.49 µg/mL) | –
17 | CCOC(=O)c1cccc(COc2cc(C(F)(F)F)nc3c(C(F)(F)F)cccc23)n1 | – | – | > 128 | –
18 | CCOC(=O)c1cc(COc2cc(C(F)(F)F)nc3c(F)ccc(F)c23)on1 | – | 52.8 (≈ 21.2 µg/mL) | 41.2 (≈ 16.6 µg/mL) | –

Row | Structure (SMILES) | pIC50 (Vero; [7]) | MIC [1] [µM] | MIC [3] [µM] | also measured
19 | FC(F)(F)c1cc(OCc2nnn[nH]2)c2cccc(C(F)(F)F)c2n1 | – | – | > 128 | –
20 | CCOC(=O)c1cc(COc2cc(C(F)(F)F)nc3c(C(F)(F)F)cccc23)no1 | < 3.89 | – | 3.6 (≈ 1.56 µg/mL) | –
21 | CCOC(=O)c1cc(COc2cc(C(F)(F)F)nc3c(F)cccc23)on1 | < 3.89 | 39 (≈ 15 µg/mL) | 11.3 (≈ 4.34 µg/mL) | –
22 | CCOC(=O)c1cc(COc2ccnc3c(C(F)(F)F)cccc23)on1 | < 3.89 | 56.6 (≈ 20.7 µg/mL) | 10.6 (≈ 3.88 µg/mL) | –
23 | CCOC(=O)c1ccc(COc2cc(C(F)(F)F)nc3c(C(F)(F)F)cccc23)cc1 | < 3.89 | – | > 128 | –
24 | OC(c1cc(C(F)(F)F)nc2c(C(F)(F)F)cccc12)C1CCCCN1 (configuration not stated) [MEFLOQUINE] | – | – | – | MIC [6]: 13 µM (≈ 4.92 µg/mL)
25 | CCOC(=O)c1cc(COc2cc(C(F)(F)F)nc3ccc(C(F)(F)F)cc23)on1 | < 3.89 | 7.6 (≈ 3.3 µg/mL) | 3.7 (≈ 1.61 µg/mL) | Ratio [2]: 2
26 | CCOC(=O)c1nc(COc2cc(C(F)(F)F)nc3c(C(F)(F)F)cccc23)cs1 | < 3.89 | – | 16.5 (≈ 7.43 µg/mL) | –
27 | CCOC(=O)c1cc(COc2ccnc3cc(C(F)(F)F)ccc23)on1 | – | 81.9 (≈ 30 µg/mL) | 3.3 (≈ 1.21 µg/mL) | Ratio [2]: 25
28 | CCOC(=O)c1ccc(COc2cc(C(F)(F)F)nc3c(C(F)(F)F)cccc23)o1 | 3.93 | – | > 128 | –
29 | NNC(=O)c1ccncc1 [ISONIAZID] | < 3.89 | > 128 | 0.5 (≈ 0.0686 µg/mL) | –
30 | CCOC(=O)C1=NOC(COc2cc(C(F)(F)F)nc3c(C(F)(F)F)cccc23)C1 (configuration not stated) | < 3.89 | – | 22.2 (≈ 9.69 µg/mL) | –
31 | CCOC(=O)c1cc(COc2cc(C(F)(F)F)nc3ccccc23)on1 | < 3.89 | 25.1 (≈ 9.19 µg/mL) | 3.2 (≈ 1.17 µg/mL) | –
32 | CCOC(=O)c1cc(COc2cc(C(F)(F)F)nc3cc(C(F)(F)F)cc(C(F)(F)F)c23)on1 | < 3.89 | 10 (≈ 5.02 µg/mL) | 0.77 (≈ 0.387 µg/mL) | –
33 | CCOC(=O)c1cc(COc2cc(C(F)(F)F)nc3cc(Cl)cc(Cl)c23)on1 | < 3.89 | 3.7 (≈ 1.61 µg/mL) | 1.9 (≈ 0.827 µg/mL) | –
34 | CN[C@@H]1[C@H](O[C@H]2[C@H](O[C@H]3[C@H](O)[C@@H](O)[C@H](N=C(N)N)[C@@H](O)[C@@H]3N=C(N)N)O[C@@H](C)[C@]2(O)C=O)O[C@@H](CO)[C@H](O)[C@H]1O [STREPTOMYCIN] | – | – | 0.3 (≈ 0.174 µg/mL) | –
35 | CCOC(=O)c1cc(COc2cc(C(F)(F)F)nc3cc(C(F)(F)F)ccc23)on1 | < 3.89 | – | 1.3 (≈ 0.565 µg/mL) | –
36 | CCOC(=O)c1cc(COc2cc(C(F)(F)F)nc3cccc(C(F)(F)F)c23)on1 | < 3.89 | – | 3.8 (≈ 1.65 µg/mL) | –
